For assay [1], the target named is Receptor-type tyrosine-protein kinase FLT3 (Homo sapiens) (UniProt P36888). The experiment in a line: Competitive binding affinity to FLT3 (unknown origin) at 10 uM in presence of ATP relative to control. An outline of the steps: (§1)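 In vitro ATP-site competition binding assay, part of profiling against a diverse panel of 128 kinases. Each compound was tested at a single concentration of 10 µM. Kinome selectivity was summarized as S15 selectivity scores.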

Assay [2] concerns the target Ephrin type-A receptor 7 (Homo sapiens) (UniProt Q15375). Briefly: Competitive binding affinity to EPHA7 (unknown origin) at 10 uM in presence of ATP relative to control. The essentials: as §1
The target of assay [3] is Tyrosine-protein kinase SYK (Homo sapiens) (UniProt P43405). The experiment in a line: Competitive binding affinity to SYK (unknown origin) at 10 uM in presence of ATP relative to control. An outline of the steps: (§2)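 In vitro ATP-site competition binding assay across a diverse panel of 128 kinases, with compound tested at a single concentration. Kinase selectivity scores (S15) were calculated from the panel profiles.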

Assay [4] deals with Protein-tyrosine kinase 2-beta (Homo sapiens) (UniProt Q14289). The experiment in a line: Competitive binding affinity to PTK2B (unknown origin) at 10 uM in presence of ATP relative to control. An outline of the steps:
as §2

The target in assay [5] is T1, Serine/threonine-protein kinase PLK4 (Homo sapiens) (UniProt O00444).
T1 sequence (whole entry): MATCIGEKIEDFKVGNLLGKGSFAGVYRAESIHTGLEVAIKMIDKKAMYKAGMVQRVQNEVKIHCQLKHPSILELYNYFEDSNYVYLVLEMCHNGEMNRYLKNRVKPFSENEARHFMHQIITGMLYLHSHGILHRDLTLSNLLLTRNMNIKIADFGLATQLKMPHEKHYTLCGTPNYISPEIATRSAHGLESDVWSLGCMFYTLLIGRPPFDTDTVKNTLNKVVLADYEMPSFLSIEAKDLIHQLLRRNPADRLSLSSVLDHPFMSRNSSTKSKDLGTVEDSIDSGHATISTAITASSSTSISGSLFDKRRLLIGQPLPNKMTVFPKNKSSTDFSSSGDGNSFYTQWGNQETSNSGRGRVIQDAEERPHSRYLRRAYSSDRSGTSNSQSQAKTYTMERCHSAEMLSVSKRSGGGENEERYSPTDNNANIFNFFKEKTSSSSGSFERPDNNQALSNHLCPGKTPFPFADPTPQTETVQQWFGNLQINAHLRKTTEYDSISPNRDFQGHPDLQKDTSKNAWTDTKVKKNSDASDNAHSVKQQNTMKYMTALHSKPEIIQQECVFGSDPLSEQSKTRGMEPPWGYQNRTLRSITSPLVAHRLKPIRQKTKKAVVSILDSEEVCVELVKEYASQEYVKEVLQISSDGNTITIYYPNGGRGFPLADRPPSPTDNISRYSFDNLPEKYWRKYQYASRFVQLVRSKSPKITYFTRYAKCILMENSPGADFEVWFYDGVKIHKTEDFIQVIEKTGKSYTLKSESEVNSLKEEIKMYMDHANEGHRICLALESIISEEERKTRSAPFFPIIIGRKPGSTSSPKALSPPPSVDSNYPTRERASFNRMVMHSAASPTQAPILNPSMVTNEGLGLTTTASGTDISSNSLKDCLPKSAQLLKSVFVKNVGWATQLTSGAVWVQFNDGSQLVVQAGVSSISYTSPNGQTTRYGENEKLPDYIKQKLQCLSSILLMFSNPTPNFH
The experiment in a line: Competitive binding affinity to PLK4 (unknown origin) at 10 uM in presence of ATP relative to control. The essentials: as §2

For assay [6], the target named is T2, Tyrosine-protein kinase ITK/TSK (Homo sapiens) (UniProt Q08881).
T2 sequence (whole entry): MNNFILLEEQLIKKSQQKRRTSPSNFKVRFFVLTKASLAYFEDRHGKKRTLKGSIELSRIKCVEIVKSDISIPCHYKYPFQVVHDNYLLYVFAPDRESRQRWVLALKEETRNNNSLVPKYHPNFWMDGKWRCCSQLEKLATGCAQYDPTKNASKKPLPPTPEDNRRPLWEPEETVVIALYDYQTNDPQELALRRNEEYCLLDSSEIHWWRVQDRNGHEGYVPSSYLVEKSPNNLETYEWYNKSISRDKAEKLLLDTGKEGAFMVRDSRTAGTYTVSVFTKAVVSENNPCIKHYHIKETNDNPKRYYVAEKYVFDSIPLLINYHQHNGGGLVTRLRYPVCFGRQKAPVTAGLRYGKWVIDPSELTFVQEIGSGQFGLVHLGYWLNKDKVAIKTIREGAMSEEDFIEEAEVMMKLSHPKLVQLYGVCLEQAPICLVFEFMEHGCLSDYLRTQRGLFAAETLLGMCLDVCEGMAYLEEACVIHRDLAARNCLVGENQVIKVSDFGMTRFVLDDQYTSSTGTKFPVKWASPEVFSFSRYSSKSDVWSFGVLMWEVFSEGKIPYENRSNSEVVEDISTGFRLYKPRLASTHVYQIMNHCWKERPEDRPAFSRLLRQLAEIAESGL
The experiment in a line: Competitive binding affinity to ITK (unknown origin) at 10 uM in presence of ATP relative to control. The essentials: as §1

Assay [7] addresses Insulin-like growth factor 1 receptor (Homo sapiens) (UniProt P08069). Briefly: Competitive binding affinity to IGF1R (unknown origin) at 10 uM in presence of ATP relative to control. The essentials:
as §1

Each structure is given as a SMILES string. Some results are limits rather than exact numbers.

Sequence of Ephrin type-A receptor 7 (Homo sapiens) (Q15375 28-998 limits assumed): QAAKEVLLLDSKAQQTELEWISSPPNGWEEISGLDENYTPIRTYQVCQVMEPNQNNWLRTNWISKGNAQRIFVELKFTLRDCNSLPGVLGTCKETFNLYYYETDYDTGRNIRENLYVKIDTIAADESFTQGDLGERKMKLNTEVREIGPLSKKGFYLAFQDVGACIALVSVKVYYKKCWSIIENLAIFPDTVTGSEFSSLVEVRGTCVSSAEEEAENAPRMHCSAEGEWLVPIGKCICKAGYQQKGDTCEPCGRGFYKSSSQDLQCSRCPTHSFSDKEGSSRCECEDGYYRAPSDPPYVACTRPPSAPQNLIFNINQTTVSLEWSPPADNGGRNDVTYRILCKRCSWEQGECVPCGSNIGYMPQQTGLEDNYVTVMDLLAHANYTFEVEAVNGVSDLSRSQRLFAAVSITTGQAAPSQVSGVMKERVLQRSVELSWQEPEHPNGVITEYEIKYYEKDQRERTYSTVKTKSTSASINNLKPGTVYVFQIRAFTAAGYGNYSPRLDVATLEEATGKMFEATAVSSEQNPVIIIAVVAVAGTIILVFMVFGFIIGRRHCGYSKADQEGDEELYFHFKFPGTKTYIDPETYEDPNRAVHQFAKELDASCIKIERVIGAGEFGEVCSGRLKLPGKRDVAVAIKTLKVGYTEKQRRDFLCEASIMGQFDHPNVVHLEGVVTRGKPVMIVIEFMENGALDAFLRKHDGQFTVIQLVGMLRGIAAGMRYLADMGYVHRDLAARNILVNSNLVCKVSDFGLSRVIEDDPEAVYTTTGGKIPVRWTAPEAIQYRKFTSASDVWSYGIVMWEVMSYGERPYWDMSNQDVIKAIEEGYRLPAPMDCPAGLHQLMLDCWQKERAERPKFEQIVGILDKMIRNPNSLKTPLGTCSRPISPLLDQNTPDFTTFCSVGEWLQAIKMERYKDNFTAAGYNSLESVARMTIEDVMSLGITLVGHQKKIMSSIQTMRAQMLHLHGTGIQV
Sequence of Receptor-type tyrosine-protein kinase FLT3 (Homo sapiens) (P36888 whole entry): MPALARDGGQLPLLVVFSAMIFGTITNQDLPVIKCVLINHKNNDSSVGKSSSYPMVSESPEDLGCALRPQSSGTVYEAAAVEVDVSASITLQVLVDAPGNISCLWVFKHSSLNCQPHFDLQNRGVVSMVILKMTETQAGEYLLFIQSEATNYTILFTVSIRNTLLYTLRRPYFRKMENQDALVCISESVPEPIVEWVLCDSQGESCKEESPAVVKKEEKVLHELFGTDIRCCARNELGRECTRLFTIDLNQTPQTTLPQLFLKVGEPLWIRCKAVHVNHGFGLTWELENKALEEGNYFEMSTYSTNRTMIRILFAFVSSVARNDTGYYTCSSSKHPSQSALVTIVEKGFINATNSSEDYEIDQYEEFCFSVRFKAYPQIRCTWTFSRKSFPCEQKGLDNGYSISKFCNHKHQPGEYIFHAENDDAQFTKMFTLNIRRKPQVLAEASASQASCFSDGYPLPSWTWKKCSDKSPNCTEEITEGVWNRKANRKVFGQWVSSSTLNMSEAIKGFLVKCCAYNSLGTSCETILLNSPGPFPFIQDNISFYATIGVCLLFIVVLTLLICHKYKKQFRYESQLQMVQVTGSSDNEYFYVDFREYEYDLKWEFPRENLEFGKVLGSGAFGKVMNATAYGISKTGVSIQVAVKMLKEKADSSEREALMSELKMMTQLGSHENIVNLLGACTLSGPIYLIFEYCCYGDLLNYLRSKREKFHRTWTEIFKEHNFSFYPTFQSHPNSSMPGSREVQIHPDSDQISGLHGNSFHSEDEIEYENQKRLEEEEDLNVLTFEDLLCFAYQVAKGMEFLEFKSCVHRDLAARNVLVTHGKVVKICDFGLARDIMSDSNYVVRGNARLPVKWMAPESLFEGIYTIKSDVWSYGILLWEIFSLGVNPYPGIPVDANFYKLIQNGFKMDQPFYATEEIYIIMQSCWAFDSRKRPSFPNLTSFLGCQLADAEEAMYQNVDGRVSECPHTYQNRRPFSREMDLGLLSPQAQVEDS
Sequence of Protein-tyrosine kinase 2-beta (Homo sapiens) (Q14289 whole entry, looked up): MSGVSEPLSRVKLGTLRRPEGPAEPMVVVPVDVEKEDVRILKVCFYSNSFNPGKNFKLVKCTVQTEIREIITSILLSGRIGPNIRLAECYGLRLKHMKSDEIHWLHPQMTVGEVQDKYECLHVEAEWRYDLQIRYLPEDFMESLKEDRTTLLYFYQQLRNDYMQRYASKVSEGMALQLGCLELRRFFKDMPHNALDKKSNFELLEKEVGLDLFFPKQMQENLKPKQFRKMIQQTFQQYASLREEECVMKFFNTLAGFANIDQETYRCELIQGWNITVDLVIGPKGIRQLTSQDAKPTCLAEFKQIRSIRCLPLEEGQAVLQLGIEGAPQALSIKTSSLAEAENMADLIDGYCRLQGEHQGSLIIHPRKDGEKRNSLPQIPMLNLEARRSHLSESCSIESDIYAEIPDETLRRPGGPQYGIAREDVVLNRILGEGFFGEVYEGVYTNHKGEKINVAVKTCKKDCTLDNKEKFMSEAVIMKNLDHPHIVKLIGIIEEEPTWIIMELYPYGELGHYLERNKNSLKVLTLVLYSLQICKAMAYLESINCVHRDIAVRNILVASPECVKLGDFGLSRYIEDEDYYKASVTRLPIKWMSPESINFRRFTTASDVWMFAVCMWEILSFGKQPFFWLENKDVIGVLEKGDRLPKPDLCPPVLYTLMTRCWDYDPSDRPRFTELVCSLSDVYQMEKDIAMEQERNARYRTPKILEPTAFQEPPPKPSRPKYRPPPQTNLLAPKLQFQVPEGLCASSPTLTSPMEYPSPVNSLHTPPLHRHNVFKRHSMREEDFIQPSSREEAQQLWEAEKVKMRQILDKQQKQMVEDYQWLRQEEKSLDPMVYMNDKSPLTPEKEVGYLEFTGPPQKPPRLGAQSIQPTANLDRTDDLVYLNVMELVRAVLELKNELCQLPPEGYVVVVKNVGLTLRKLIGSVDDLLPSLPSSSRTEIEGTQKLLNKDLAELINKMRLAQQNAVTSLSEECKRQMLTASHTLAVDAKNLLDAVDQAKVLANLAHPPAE
Sequence of Insulin-like growth factor 1 receptor (Homo sapiens) (P08069 31-736 limits assumed): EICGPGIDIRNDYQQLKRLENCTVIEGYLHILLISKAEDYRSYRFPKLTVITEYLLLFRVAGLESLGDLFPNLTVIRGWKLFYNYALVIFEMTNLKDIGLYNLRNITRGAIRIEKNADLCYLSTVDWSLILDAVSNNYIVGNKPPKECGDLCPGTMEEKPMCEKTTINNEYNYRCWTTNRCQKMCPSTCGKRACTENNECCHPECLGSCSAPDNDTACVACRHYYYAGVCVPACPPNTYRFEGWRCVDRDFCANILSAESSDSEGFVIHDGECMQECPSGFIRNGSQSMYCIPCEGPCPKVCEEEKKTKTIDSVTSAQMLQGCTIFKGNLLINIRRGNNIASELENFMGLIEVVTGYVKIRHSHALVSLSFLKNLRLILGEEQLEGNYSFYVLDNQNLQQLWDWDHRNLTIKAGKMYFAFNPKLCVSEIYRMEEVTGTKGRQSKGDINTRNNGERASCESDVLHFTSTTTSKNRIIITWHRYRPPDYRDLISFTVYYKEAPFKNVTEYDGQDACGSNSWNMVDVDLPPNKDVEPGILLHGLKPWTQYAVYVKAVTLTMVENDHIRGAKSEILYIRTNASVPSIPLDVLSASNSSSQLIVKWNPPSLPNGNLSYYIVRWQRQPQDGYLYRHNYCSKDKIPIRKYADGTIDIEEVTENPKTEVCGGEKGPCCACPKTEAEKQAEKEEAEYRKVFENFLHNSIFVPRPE
Sequence of Insulin-like growth factor 1 receptor (Homo sapiens) (P08069 741-1367 limits assumed): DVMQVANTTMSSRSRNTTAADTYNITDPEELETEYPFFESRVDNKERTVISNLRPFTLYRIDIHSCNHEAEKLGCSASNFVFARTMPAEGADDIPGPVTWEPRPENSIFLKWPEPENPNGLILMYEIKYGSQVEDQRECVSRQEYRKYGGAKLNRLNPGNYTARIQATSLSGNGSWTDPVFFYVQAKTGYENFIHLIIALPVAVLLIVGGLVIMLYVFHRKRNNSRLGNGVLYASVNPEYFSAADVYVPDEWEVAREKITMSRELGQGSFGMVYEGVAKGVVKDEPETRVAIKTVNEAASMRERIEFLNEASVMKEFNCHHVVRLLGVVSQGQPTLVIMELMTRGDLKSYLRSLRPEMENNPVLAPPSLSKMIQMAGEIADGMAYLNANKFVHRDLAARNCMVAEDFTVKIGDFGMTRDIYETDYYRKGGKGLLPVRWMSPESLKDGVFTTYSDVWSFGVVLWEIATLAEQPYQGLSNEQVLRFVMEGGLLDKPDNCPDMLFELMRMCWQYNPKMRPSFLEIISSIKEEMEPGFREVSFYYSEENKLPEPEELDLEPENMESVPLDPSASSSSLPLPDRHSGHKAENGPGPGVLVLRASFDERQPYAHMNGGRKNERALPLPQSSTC

By inhibition is commonly meant the share of the control response that was lost under treatment. With `O[C@H]1CC[C@H](Nc2nccc(-n3ccc4ccccc43)n2)CC1`, the inhibition in assay [1] is 85%; in assay [2], less than 50%; in assay [3], less than 50%; in assay [4], less than 50%; in assay [5], less than 50%; in assay [6] it was less than 50%. Moreover, the inhibition in assay [7] was less than 50%.
As for `O[C@H]1CC[C@H](Nc2nccc(-n3nnc4ccccc43)n2)CC1`, the inhibition in assay [1] was 88%; in assay [2], less than 50%; in assay [3] it was less than 50%; in assay [4], less than 50%; in assay [5], less than 50%; in assay [6], less than 50%. Also, the inhibition in assay [7] was less than 50%.
Consider `O=C([C@H]1CC[C@H](Nc2nccc(-n3nnc4ccccc43)n2)CC1)N1CCOCC1`, for which the inhibition was less than 50% in assay [1]; less than 50% in assay [2]; less than 50% in assay [3]; less than 50% in assay [4]; 71% in assay [5]; less than 50% in assay [6]. Moreover, the inhibition in assay [7] is less than 50%.
Turning to `O[C@H]1CC[C@H](Nc2nccc(-n3ncc4ccccc43)n2)CC1`, the inhibition was 95% in assay [1]; less than 50% in assay [2]; less than 50% in assay [3]; less than 50% in assay [4]; 63% in assay [5]; less than 50% in assay [6]. The inhibition in assay [7] is less than 50%.
For `O[C@H]1CC[C@H](Nc2nccc(-c3n[nH]c4ccccc34)n2)CC1`, the inhibition in assay [1] is less than 50%; in assay [2], 95%; in assay [3] it was 69%; in assay [4], 77%; in assay [5], 100%; in assay [6], 96%. Also, the inhibition in assay [7] was determined as 95%.
On to `N[C@H]1CC[C@H](Nc2nccc(-n3nnc4ccccc43)n2)CC1`, for which the inhibition is 92% in assay [1]; less than 50% in assay [2]; less than 50% in assay [3]; less than 50% in assay [4]; less than 50% in assay [5]; less than 50% in assay [6]. Moreover, the inhibition in assay [7] is less than 50%.
